A short description of data set [1]: Partition coefficient (logP). The class given is physicochemical. The following applies: octanol/water; read-out: logP.
In data set [2] the test system is Mus musculus. The data set can be described thus: Relative tumor growth inhibition against human epidermoid carcinoma KB/8.5 implanted subcutaneously only in mice at 8 mg/kg (DOX). The class given is functional. The following applies: route subcutaneous. The method in brief:
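KB/8.5 cells grown in RPMI 1640 with 5% fetal calf serum plus colchicine (10 ng/mL), which was removed for two passages. 8 × 10^6 cells were then implanted sc in athymic nude mice. At 100-300 mg tumor mass, mice were grouped 5-10/group. Doxorubicin was given as a single iv dose (8 mg/kg). Tumor mass was measured on day 14, and relative growth was compared with saline control.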

Data set [3] relates to Mus musculus. Description: Percent tumor growth inhibition obtained for the combination of DOX(8 mg/kg) together with MDR reversal agent versus DOX (8 mg/kg) alone on day 14 at 100 mg/kg dose(in vivo). The class given is functional. The following applies: 336 h, read-out: TGI. In short, it runs like this:
(§1)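 Athymic nude mice bearing sc KB/8.5 tumors (8×10^6 cells, colchicine withdrawn for two passages), grouped at 100–300 mg tumor mass, 5–10 mice/group. Doxorubicin 8 mg/kg given once iv; reversal agent or placebo given sc 2 h before and 2 h after. Tumor mass on day 14 used for relative tumor growth versus doxorubicin alone; Student t-test on log RTG.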

Data set [4] in a line: (§2) In vitro concentration at which 50% of human colon carcinoma cells (S1-B1-20) resistant to bisantrene have survived. The class given is ADME, cell-based, S1B1-20. The following applies: S1-B1-20 human colon carcinoma cells resistant to bisantrene, read-out: LD50 (the source's name). The method in brief: (§3)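 S1-B1-20 cells (LS 174 T-derived S1 clone selected in bisantrene over 12–16 weeks), trypsinized, 20 000 cells/well. Test agent alone in DMSO (≤0.1% final), 0.1–80 µM, 3 days at 37 °C, 7% CO2. Survival by sulforhodamine B read at 540 nm versus untreated cells. Two to four measurement sets were made, and the value is the concentration giving 50% survival from a best-fit curve.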

The test system of data set [5] is S1B1-20. The data set can be described thus: In vitro concentration required to inhibit tumor activity on subclone of human colon carcinoma cells (S1-B1-20) resistant to bisantrene. The class given is functional, cell-based. The method in brief:
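S1-B1-20 cells (S1 clone of LS 174 T, selected in bisantrene over 12–16 weeks) plated at 20 000 cells/well with or without 20 μM bisantrene, plus test agent 0.1–80 μM from DMSO stock (final DMSO ≤0.1%). 3 days, 37 °C, 7% CO2. Survival by sulforhodamine B at 540 nm. IC50 from best-fit curve of difference score (survival alone minus survival with bisantrene) at 50; 2–4 sets of measurements.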

The test system of data set [6] is Mus musculus. The data set can be described thus: Percent increase in mean life span relative to treatment with an equivalent dose of vincristine alone at 12.5 mg/kg in mice with vincristine-resistantmurine leukemia P388/VCR cells. The class given is functional. In short, it runs like this: (§4)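 CDF1 mice were implanted ip with 1 × 10^6 P388/VCR cells. Agent and 0.2 mg/kg vincristine were given simultaneously ip once daily, days 1–7. Mean survival over up to 30 days was compared with vincristine alone at an equivalent dose, giving % increase in life span. Student t-test was applied to mean survival time.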

In data set [7] the test system is Mus musculus. Description: Percent increase in mean life span in mice infected with leukemia P388/VCR, at 12.5 mg/Kg dose. Format: functional. The method in brief: (§5)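 CDF1 mice (groups of 10–15) were implanted ip with 1 × 10^6 P388/VCR cells. Agent plus 0.2 mg/kg vincristine were given together ip once daily on days 1–7, starting 1 day post-implant, in cremophor/ethanol or propylene glycol/ethanol vehicle. Survival was recorded to 30 days. Result is the % increase in mean life span versus placebo control.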

Data set [8] has as its system Mus musculus. The data set can be described thus: Percent increase in mean life span when 0.2 mg/kg vincristine was administered ip once daily on days 1-7, in mice infected with leukemia P388/VCR. The class given is functional. More on the design: concentration or dose not given beside the values. The following applies: route intraperitoneal. The method in brief: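 CDF1 mice bearing ip P388/VCR (1 × 10^6 cells) received 0.2 mg/kg vincristine ip once daily on days 1–7. Mean survival to 30 days was expressed as % increase in life span relative to placebo control.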

In data set [9] the test system is Mus musculus. The data set can be described thus: Percent increase in mean life span relative to treatment with an equivalent dose of vincristine alone at 25 mg/kg in mice with vincristine-resistantmurine leukemia P388/VCR cells. Format: functional. In short, it runs like this:
as §4

The subject of data set [10] is Mus musculus. Description: Percent increase in mean life span in mice infected with leukemia P388/VCR, at 25 mg/Kg dose. The class given is functional. The method in brief: as §5
The subject of data set [11] is Mus musculus. The data set can be described thus: Percent tumor growth inhibition against human epidermoid carcinoma KB/8.5 implanted subcutaneously in mice at 50 mg/kg of compound along with 8 mg/kg (DOX ) was determined. The class given is functional. The method in brief: as §1
Data set [12] relates to S1B1-20. The data set is described as §2. The class given is ADME, cell-based. The following applies: s1b1-20, read-out: LD50 (the source's name). In short, it runs like this: as §3
The subject of data set [13] is Mus musculus. Description: Percent tumor growth inhibition against human epidermoid carcinoma KB/8.5 implanted subcutaneously in mice at 100 mg/kg of compound along with 8 mg/kg (DOX ) was determined. Format: functional. The method in brief:
as §1

Data set [14] has as its system Mus musculus. The data set can be described thus: Percent increase in mean life span relative to treatment with an equivalent dose of vincristine alone at 50 mg/kg in mice with vincristine-resistantmurine leukemia P388/VCR cells. Format: functional. The method in brief: as §4
Data set [15] has as its system Mus musculus. The data set can be described thus: Percent increase in mean life span in mice infected with leukemia P388/VCR, at 50 mg/Kg dose. The class given is functional. In short, it runs like this: as §5
The subject of data set [16] is Mus musculus. Description: Percent tumor growth inhibition against human epidermoid carcinoma KB/8.5 implanted subcutaneously in mice at 25 mg/kg of compound along with 8 mg/kg (DOX ) was determined. The class given is functional. The method in brief: as §1
Data set [17] has as its system Mus musculus. Description: Percent increase in mean life span relative to treatment with an equivalent dose of vincristine alone at 6.3 mg/kg in mice with vincristine-resistantmurine leukemia P388/VCR cells. The class given is functional. The method in brief: as §4
Data set [18] relates to Mus musculus. Description: Percent increase in mean life span in mice infected with leukemia P388/VCR, at 6.3 mg/Kg dose. The class given is functional. In short, it runs like this:
as §5

SMILES strings stand for the structures.

By logP is commonly meant the decadic logarithm of the partition coefficient of the neutral form, usually between octanol and water. As usually defined, the IC50 is the point on the concentration scale where inhibition reaches its midpoint. As to `COc1ccc(C(C#N)(CCCCCN2CCc3cc(OC)c(OCCCl)cc3C2)Sc2ccc(C)cc2)cc1OC` (stereo unspecified), the logP in data set [1] turned out to be 6.77. The Relative tumor growth in the data set with Mus musculus [2] stood at 75. Besides, the inhibition in vivo at 100 mg/kg with Mus musculus [3] turned out to be 64%. In addition, in data set [4], the CC50 came out at 16.8 µM. In the data set with S1B1-20 [5] (Homo sapiens, S1B1-20), this molecule registered an IC50 of 0.37 µM.
What is called ILS is the gain in survival time of treated over control animals, in per cent. As for `COc1ccc2c(c1)CCN(CCCCCC(C#N)(Sc1ccc(C)cc1)c1ccc(OC)c(OC)c1)C2` (stereo unspecified), the log partition coefficient (logP) in data set [1] is 6.64. Also, the figures for the ILS at 12.5 mg/kg in the data set on Mus musculus [6] and in the data set with Mus musculus [7] were 24% and 56%, respectively. This molecule came in with an ILS in the data set on Mus musculus [8] of 26%. The CC50 in data set [4] came to 15.7 µM. In the data set with S1B1-20 [5] (Homo sapiens, S1B1-20), this molecule registered an IC50 of 1.92 µM.
As a reminder, the TGI is how far tumour growth fell short of that in controls. For `COc1ccc(C(C#N)(CCCCCN2Cc3cc(OC)c(OC)cc3C2)Sc2ccc(C)cc2)cc1OC` (stereo in doubt; 28a), the logP in [1] stood at 5.55. Further, the ILS at 25 mg/kg with Mus musculus [9] turned out to be 41%; in the data set on Mus musculus [10] it was 63%. In the data set with Mus musculus [8], this molecule gave an increase in life span (ILS) of 15%. Moreover, the Relative tumor growth with Mus musculus [2] turned out to be 67. This molecule gave a TGI in the data set with Mus musculus [11] of 65%. In the data set with S1B1-20 [12], the CC50 is 22.8 µM. This molecule gave an IC50 in the data set on S1B1-20 [5] (s1b1-20) of 0.81 µM.
For `COc1cc2c(cc1OC)CN(CCCCCCC(Sc1ccccc1)c1ccccc1)CC2` (stereo unspecified), the logP in data set [1] is 7.99. For the same molecule, the ILS at 25 mg/kg came out at 46% in the data set with Mus musculus [9] and 68% with Mus musculus [10]. In the data set on Mus musculus [8], the ILS is 15%. Moreover, in the data set with Mus musculus [2], the Relative tumor growth is on record as 59. Further, the TGI with Mus musculus [13] is on record as 65%. The CC50 in [4] came to 24.6 µM. The same molecule showed an IC50 in the data set with S1B1-20 [5] (Homo sapiens, S1B1-20) of 3.82 µM.
Take `COc1ccc(C(C#N)(CCCCCN2Cc3cc(OC)c(OC)cc3C2)Sc2ccc(C)cc2)cc1OC` (stereo in doubt; 44): the CC50 in the data set with S1B1-20 [12] was 11.4 µM. In addition, the IC50 in the data set on S1B1-20 [5] (s1b1-20) worked out at 0.26 µM.
In the case of `COc1ccc(C(C#N)(CCCCCN2CCc3ccccc3C2)Sc2ccc(C)cc2)cc1OC` (stereo unspecified), the log partition coefficient (logP) in [1] was 6.72. The ILS at 25 mg/kg with Mus musculus [9] was 11%; in the data set with Mus musculus [10], 27%. Moreover, the ILS in the data set on Mus musculus [8] was determined as 14%. The CC50 in data set [4] turned out to be 24.7 µM. In the data set with S1B1-20 [5] (Homo sapiens, S1B1-20), this molecule yielded an IC50 of 2.56 µM.
With `COc1ccc(C(C#N)(CCCCCN2CCc3cc4c(cc3C2)OCO4)Sc2ccc(C)cc2)cc1OC` (stereo unspecified), in data set [1], the logP was found to be 6.08. For the same molecule, the ILS at 25 mg/kg was 16% in the data set on Mus musculus [9] and 38% in the data set on Mus musculus [10]. Also, the ILS with Mus musculus [8] was found to be 24%. Further, the CC50 in data set [4] was found to be 30 µM. This molecule displayed a 50% inhibitory concentration (IC50) with S1B1-20 [5] (Homo sapiens, S1B1-20) of 3.09 µM.
Take `COc1ccc(C(C#N)(CCCCCN2CCc3cc(OC)c(OCCn4ccnc4)cc3C2)Sc2ccc(C)cc2)cc1OC` (stereo in doubt; 39a): the increase in life span (ILS) at 50 mg/kg in the data set with Mus musculus [14] worked out at 48%; with Mus musculus [15] it was 71%. In the data set on Mus musculus [8], the increase in lifespan (ILS) came to 15%. Also, the Relative tumor growth in the data set with Mus musculus [2] was 67. Moreover, the TGI with Mus musculus [16] amounted to 46%. Also, the CC50 in the data set on S1B1-20 [12] was determined as 14.7 µM. Further, in the data set on S1B1-20 [5] (s1b1-20), half-maximal inhibition (IC50) was put at 0.69 µM.
Turning to `COc1ccc(C(CCCCCN2CCc3cc(OC)c(OC)cc3C2)Sc2ccc(C)cc2)cc1OC` (stereo unspecified), in [1], the logP was found to be 7.42. In addition, the ILS at 6.3 mg/kg in the data set with Mus musculus [17] was determined as 13%; with Mus musculus [18] it was 37%. The ILS with Mus musculus [8] was 21%. In the data set with Mus musculus [2], the Relative tumor growth is given as 58. This molecule returned a TGI in the data set on Mus musculus [13] of 68%. Further, the CC50 in data set [4] is 16.9 µM. In addition, inhibition with S1B1-20 [5] (Homo sapiens, S1B1-20) was half-maximal at 0.33 µM (IC50).

These data come from ChEMBL document CHEMBL1132241, “Novel multidrug resistance reversal agents” (J Med Chem, 1999).
